Only some compounds are listed: those with a hit (about 2.6% of all), similar ones and a draw of the others.
ASAP1 inh = inhibitors of human ASAP1 ArfGAP activity. actives 0.19% (n = 360,000). AID 624377. Q9ULH1. ASAP1-stimulated ARF1 GTP hydrolysis, GDP FP detection. inhibition, % at 16.5 µM; in the data active = inhibition above about 25%;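 also: 0% = vehicle with enzyme and substrate and 100% = no enzyme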
Calb FLC = C. albicans growth modulation with fluconazole. actives 0.57% (n = 300,000). AID 1979. growth inhibition, % (no concentration beside the values). C. albicans CaCi-2 + fluconazole, Alamar Blue growth, 48 h;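 active = growth inhibition above about 58% in most replicates, limit read from the data, passing the limit was not always enough; inconclusive = exactly half the replicates above a set limit; inactive = most replicates below a set limit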;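 also: all wells also contain fluconazole at 8 µg/ml as a sub-toxic cotreatment; 0% = median of DMSO wells and 100% = median of geldanamycin control wells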
PHOSPHO1 inh = PHOSPHO1 (human) inhibition; Q8TCT1; recombinant PHOSPHO1, absorbance phosphatase assay; inhibition, % at 13.3 µM; actives 1.1% (n = 290,000); AID 1565; in the data active = inhibition above about 60%
Target sequence (Q8TCT1 whole entry, looked up): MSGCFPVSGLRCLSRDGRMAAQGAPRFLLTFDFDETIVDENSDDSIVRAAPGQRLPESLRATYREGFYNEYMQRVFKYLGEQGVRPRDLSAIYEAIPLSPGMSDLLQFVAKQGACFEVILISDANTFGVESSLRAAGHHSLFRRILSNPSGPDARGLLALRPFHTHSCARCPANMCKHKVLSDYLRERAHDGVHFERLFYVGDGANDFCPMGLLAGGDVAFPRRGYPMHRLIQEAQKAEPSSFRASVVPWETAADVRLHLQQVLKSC
IMP-1 inhibitor = inhibitors of Pseudomonas aeruginosa IMP-1 metallo-beta-lactamase; inhibition, % at 5.6 µM; purified IMP-1, nitrocefin hydrolysis, epi-absorbance fluorescence; actives 0.45% (n = 290,000);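 active = inhibition above the mean plus 3 SD of all compounds in the same screening run, cut at about 4.5% in these data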;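 also: 0% = IMP-1 with DMSO and 100% = DMSO wells lacking enzyme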
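assay system = purified recombinant IMP-1 metallo-beta-lactamase enzyme | schedule = 15 min preincubation plus 25 min reaction at 25 °C | signal = Epi-absorbance fluorescence, 480 nm excitation, 530 nm emission | read-out basis = percent inhibition from optical density relative to buffer-blank wells | controls = IMP-1 with DMSO as 0%, enzyme-free DMSO as 100%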
ARFGAP1 inh = inhibitors of rat ARFGAP1; actives 0.26% (n = 360,000); inhibition, % at 16.5 µM; AID 651572; Q62848; Arfgap1-stimulated ARF1 GTP hydrolysis, GDP FP detection;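 active = inhibition above a per-plate limit, mean inhibition of low control wells plus 3 SD, cut at about 25% in these data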;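 also: 0% = DMSO wells with enzyme and 100% = wells lacking Arfgap1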
Target sequence (Q62848 1-136 limits assumed): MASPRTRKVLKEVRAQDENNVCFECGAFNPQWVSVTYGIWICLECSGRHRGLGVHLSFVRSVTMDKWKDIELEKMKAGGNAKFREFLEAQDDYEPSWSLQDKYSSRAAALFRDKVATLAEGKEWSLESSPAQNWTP
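Material: truncated rat Arfgap1 GAP domain; Incubation: compound-enzyme preincubation 20 min, reaction 120 min, detection 60 min, 25 °C; Read-out: percent inhibition of Arfgap1-stimulated GTP hydrolysis; Technique: FP, GDP Alexa 633 tracer displaced from anti-GDP antibody, 620/688 nm; Controls: No-Arfgap1 wells (100%) versus DMSO full-reaction wells (0%); Replication: single well per compound.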
VIM-2 inhibitor = blocks Pseudomonas aeruginosa VIM-2 metallo-beta-lactamase | purified VIM-2, nitrocefin hydrolysis, epi-absorbance fluorescence | inhibition, % at 5.6 µM | actives 0.89% (n = 290,000);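 active = inhibition above the mean of all tested compounds plus 3 SD, cutoff set per screening run, cut at about 7.5% in these data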;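 also: red hydrolysis product quenches plate fluorescence so inhibitors raise well fluorescence; 0% = enzyme with DMSO and 100% = DMSO without enzyme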
Starred values were filed as active, the others as inactive; ? = inconclusive; / = not tested or not shown.

SMILES | ASAP1 inh | Calb FLC | PHOSPHO1 inh | IMP-1 inhibitor | ARFGAP1 inh | VIM-2 inhibitor
Cc1csc(NC(=O)CSc2nnc(-c3ccncc3)o2)n1 | 1 | 10 | 7 | -7 | -6 | -4
CC(=O)SC(C[N+](=O)[O-])c1cn(C(C)=O)c2ccccc12 (configuration not stated) | -6 | 112* | 63* | 1 | 0 | -3
Cc1ncsc1CCSc1nc2ccccc2c(=O)n1C | 1 | 17 | -14 | -3 | -5 | 21*
N#CC1=C2SCC(O)(c3ccccc3)N2C(=O)CC1c1cccs1 (configuration not stated) | 6 | / | 14 | -4 | -3 | -3
COC(=O)C1=C(C)N(Cc2ccccc2C(F)(F)F)C(=NCc2cc(OC)c(OC)c(OC)c2)NC1c1cccc(F)c1 (configuration not stated) | -11 | / | / | / | 5 | /
COC(=O)c1c(NC(=O)CC2Nc3cc(C)c(C)cc3NC2=O)sc(C)c1C (configuration not stated) | / | 2 | -6 | 4.6* | / | -1
O=C1SC(c2ccccc2)=C/C1=C\N1CCCCC1 | 1 | -8 | -26 | 4.8* | 6 | 2
c1ccc(CC2CCN(c3ncnc4sccc34)CC2)cc1 | -4 | 97* | 20 | -3 | 16 | -3
[O-][n+]1cc(Cl)cc(Cl)c1 | 2 | / | / | / | 0 | /
COC(=O)c1ccc(N2CCN(c3ccccc3)CC2)nc1 | 2 | -7 | / | 0 | 20 | -2
COc1ccc(NC(=O)c2csc3c2CCCC3)cc1 | / | -22 | 11 | -2 | / | -1
CC(=O)N1CCC(=NNC(=O)c2cc3ccccc3cc2O)CC1 | 3 | 82* | 33 | 0 | 12 | -1
CCOC(=O)c1ccccc1N/C=C1\CCCC1=O | 10 | -2 | 94* | -2 | 3 | 12*
CC(=O)Nc1cccc(-c2csc(Nc3ccc(C)cn3)n2)c1 | 9 | 91* | -19 | -5 | 9 | -4
CCOC(=O)c1cc2occc2n1Cc1ccc(F)cc1 | 1 | / | -7 | 24* | 7 | -3
CCOC(=O)C1(C)CCCN(C(=O)c2cc(C#N)cs2)C1 (configuration not stated) | 1 | / | / | / | 4 | /
COC(=O)[C@]12C[C@H](CC(=O)N3CCC(c4ccccc4)CC3)C(=O)N(Cc3ccccc3)C1=C[C@H](C(C)(C)C)O[C@@H]2C | -7 | / | / | / | 1 | /
CC1CCCCC1NC(=O)CCCCCn1c(=S)[nH]c2ccccc2c1=O (configuration not stated) | 6 | 12 | 63* | -4 | 10 | -5
CCN(CC)N=Nc1[nH]nc2nc(C)cc(C)c12 | 8 | -2 | 69* | -2 | 1 | -2
Cc1ccc(C)c(S(=O)(=O)C(C#N)c2nc3ccccc3nc2N2CCCC2)c1 (configuration not stated) | -4 | -16 | 72* | -5 | -8 | -2
CC(=O)N1C[C@@H](CO)[C@@H](N(C)C(=O)/C=C/c2ccccc2)C[C@H]1c1ccccc1 | 10 | / | / | / | -12 | /
CCCCc1c(-c2ccccc2OC)ncn1Cc1ccc(OC)c(Cl)c1 | 1 | / | / | / | 20 | /
CN(CCNC(=O)c1ccc(CS(=O)(=O)c2c(Cl)cccc2Cl)o1)CCc1ccccc1 | 2 | -5 | 65* | -4 | -5 | -2
Clc1ccc(-c2nn3c(C4COc5ccccc5O4)nnc3s2)cc1 (configuration not stated) | 4 | 19 | 92* | -2 | 3 | -3
CC(=NCc1ccncc1)C1=C(O)c2ccccc2C1=O | / | / | 64* | -1 | / | -1
SMILES | ASAP1 inh | Calb FLC | PHOSPHO1 inh | IMP-1 inhibitor | ARFGAP1 inh | VIM-2 inhibitor
COC(=O)C1=C(C)N(Cc2ccccc2C(F)(F)F)C(=NCc2ccc3c(c2)OCO3)NC1c1cccc(Cl)c1 (configuration not stated) | -4 | / | / | / | -5 | /
NC1=NC[C@H](CC2CCCCC2)N1CCc1cc(C(F)(F)F)cc(C(F)(F)F)c1 | 5 | 92* | -9 | / | 8 | /
CCOC(=O)CN1NC2(CCCC(C)C2)NC1=S (configuration not stated) | -6 | -6 | 91* | -3 | -3 | -4
CCn1c(=NC(=O)CN2C(=O)CCC2=O)sc2c(OC)ccc(OC)c21 | -9 | 0 | -9 | 4.6* | 3 | 0
CCOC(=O)C(C(=O)Nc1nccs1)C1CCCCC1 (configuration not stated) | -5 | 1 | 7 | -5 | 5 | -3
CCCN(CCC)Cc1cc(=O)oc2ccccc12 | 4 | / | / | / | -8 | /
Cc1cc2nc3c(=O)n(CCc4ccccc4)c(=O)[nH]c3nc2cc1N | -9 | -1 | 3 | 3 | -6 | 5
Cc1ccc(-c2nnc(SCC(=O)N3CCOCC3)nc2-c2ccc(C)cc2)cc1 | 7 | 0 | 68* | -3 | -2 | -2
CSCSC1=C(C#N)C(c2ccccc2Cl)C(C(C)=O)=C(C)N1 (configuration not stated) | -6 | 12 | 93* | -2 | -12 | -2
CCOC(=O)Cc1csc(NC(=O)CSc2nnc(-c3ccc(NS(=O)(=O)CC)cc3)o2)n1 | 17 | 85* | / | -3 | -1 | -2
CC(C)CNc1ncnc2c1ncn2[C@H]1CN(Cc2ccc3c(c2)OCO3)C[C@@H](CO)O1 | 15 | / | / | / | 8 | /
O=C(Nc1c2c(nn1-c1ccccc1)CS(=O)(=O)C2)c1ccc(Br)o1 | 1 | / | / | / | 4 | /
CCOC(=O)C1=C(C)Nc2sc(C(=O)c3ccc(OC)cc3)c(N)c2C1c1ccc(C(=O)OC)cc1 (configuration not stated) | 11 | 13 | 0 | -3 | 0 | 11*
CCCCn1c(N)c(Sc2ccccc2)c(=O)[nH]c1=O | -21 | -8 | -2 | 5.0* | -10 | -1
O=c1cc2oc3cc(O)c(O)cc3c(-c3ccccc3O)c-2cc1O | / | / | 27 | 2 | / | 4
COc1ccc(C(C)(O)c2nc(-c3cccc(O)c3)cs2)cc1 (configuration not stated) | 0 | / | / | / | 3 | /
COC(=O)[C@@]12C[C@@H](CC(=O)NCCCCc3ccccc3)C(=O)N(Cc3ccc4c(c3)OCO4)C1=CCC(C)(C)C2 | 0 | / | / | / | -2 | /
CSc1ccc(/C=C2\C(=N)N3N=C(CC(=O)N4CCOCC4)SC3=NC2=O)cc1 | -5 | -6 | 31 | -3 | 0 | -3
O=C(Nc1cccnc1)c1ccc(CSc2ccc(Cl)cc2)o1 | 8 | / | / | / | 1 | /
CCCCOCC1CN(Cc2ccccc2OC)S(=O)(=O)c2cc(Cl)ccc2O1 (configuration not stated) | -9 | / | / | / | 5 | /
C/C(=N\NC(=O)c1cccc(N/N=C(\C)c2cc(O)ccc2O)c1)c1cc(O)ccc1O | 1 | 103* | -116 | 0 | 13 | -1

From PubChem BioAssay
